This note sets out measurements from PMC5473467 (Nature, 2017).

The test system of data set [1] is C. parvum. Description: C. parvum cytopathic effect. The settings on record: for EC50: Cryptosporidium parvum, HCT-8, read-out: Cp CPE EC50. It counts as cell-based, Cryptosporidium parvum. A digest of the protocol:
(§1)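 HCT-8 cells were kept in RPMI-1640 with 10% heat-inactivated horse serum. Oocysts were primed in 10 mM HCl in HBSS for 10 min at 37 °C, washed, then excysted in L-15/UltraCULTURE medium with 2 mM taurocholate, 10% horse serum and 200 μM ascorbate. Compound dilutions were made in taurocholate-free medium. EC50 came from ten-point threefold dose–response series.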
On the technique in general: Damage to the host cells serves as the signal in cytopathic effect assays.

The test system of data set [2] is C. parvum. Put plainly: C. parvum High Content Imaging. The class given is cell-based. The settings on record: Cryptosporidium parvum, HCT-8, read-out: Cp HCI IC50. A digest of the protocol: as §1
The subject of the next data set is C. hominis. Description: C. hominis cytopathic effect. The settings on record: for EC50: Cryptosporidium hominis, HCT-8, read-out: Ch CPE EC50. It counts as cell-based, Cryptosporidium hominis. A digest of the protocol:
as §1

The next data set deals with T1, CpPI(4)K (cgd8_4500) (Cryptosporidium parvum, UniProt Q5CVD3).
T1 sequence (Q5CVD3 1-1114): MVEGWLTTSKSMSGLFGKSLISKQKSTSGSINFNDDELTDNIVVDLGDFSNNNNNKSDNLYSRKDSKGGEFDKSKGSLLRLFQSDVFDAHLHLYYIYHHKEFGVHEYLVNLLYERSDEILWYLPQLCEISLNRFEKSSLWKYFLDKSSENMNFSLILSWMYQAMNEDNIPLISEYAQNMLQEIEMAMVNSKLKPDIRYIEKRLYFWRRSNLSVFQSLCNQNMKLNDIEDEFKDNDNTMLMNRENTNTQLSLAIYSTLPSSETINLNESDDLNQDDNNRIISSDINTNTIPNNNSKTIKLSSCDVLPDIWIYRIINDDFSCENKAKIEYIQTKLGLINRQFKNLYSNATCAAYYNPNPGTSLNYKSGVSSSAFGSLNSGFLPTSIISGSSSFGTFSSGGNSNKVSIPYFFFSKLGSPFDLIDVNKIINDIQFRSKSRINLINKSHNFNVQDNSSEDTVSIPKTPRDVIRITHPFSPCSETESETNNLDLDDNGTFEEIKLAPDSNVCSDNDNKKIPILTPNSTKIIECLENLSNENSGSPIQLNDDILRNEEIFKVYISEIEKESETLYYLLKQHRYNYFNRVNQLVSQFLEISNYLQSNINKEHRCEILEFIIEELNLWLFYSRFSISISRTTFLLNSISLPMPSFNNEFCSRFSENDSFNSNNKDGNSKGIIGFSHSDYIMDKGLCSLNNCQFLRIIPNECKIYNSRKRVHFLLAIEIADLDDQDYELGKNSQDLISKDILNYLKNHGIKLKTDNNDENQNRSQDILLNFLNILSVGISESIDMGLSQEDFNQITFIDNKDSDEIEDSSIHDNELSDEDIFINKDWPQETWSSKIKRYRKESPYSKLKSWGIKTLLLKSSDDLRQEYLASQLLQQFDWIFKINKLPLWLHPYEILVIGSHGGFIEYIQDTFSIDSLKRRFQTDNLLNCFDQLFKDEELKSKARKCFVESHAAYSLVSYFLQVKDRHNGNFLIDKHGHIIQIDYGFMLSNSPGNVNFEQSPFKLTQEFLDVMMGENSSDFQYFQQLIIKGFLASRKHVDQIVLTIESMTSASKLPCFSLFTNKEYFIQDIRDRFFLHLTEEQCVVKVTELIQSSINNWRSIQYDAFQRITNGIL
Put plainly: CpPI. The settings on record: for IC50: Cp PI(4)K IC50, 3 μM ATP. It counts as biochemical, C. parvum.

For another data set, the system named is Pf 3D7. Description: P. falciparum 3D7 growth inhibition. It counts as cell-based. The settings on record: Plasmodium falciparum, 3D7, read-out: Pf 3D7 IC50.
A short description of a further data set: in vitro. The settings on record: human, HepG2 CC50, 96 hours. The class given is cell-based.
The next data set relates to C. parvum UGA2 Fluc. Description: Mouse model following tissue parasite load using whole-animal imaging. It counts as in vivo, IFN-γKO mice. The settings on record: 100 mg/kg daily from day 7.

The EC50 is the concentration needed to bring the measured effect to its halfway point. As usually defined, the IC50 is the concentration needed to halve the response being measured. By CC50 is commonly meant the concentration at which the toxic effect on the cells reaches its halfway point. Read a low CC50 as greater toxicity to the cells.

Some results are limits rather than exact numbers.

Turning to `CC(=O)Oc1ccccc1C(=O)Nc1ncc([N+](=O)[O-])s1` [Nitazoxanide], the EC50 with C. parvum [1] is 14.3 ± 7.13 µM; in the data set on C. hominis it was over 20 µM. The IC50 with C. parvum [2] was 2.93 ± 0.808 µM; on CpPI(4)K (cgd8_4500), over 10 µM; with Pf 3D7, over 10 µM. In the data set “in vitro”, this molecule displayed a CC50 of 12.7 ± 2.38 µM. Also, the “tissue load” value in the data set with C. parvum UGA2 Fluc was “no change”.

Turning to `CS(=O)(=O)c1ccc(-c2cnc(N)c(-c3ccc(C(F)(F)F)nc3)c2)cc1` [MMV390048], in the data set with C. parvum [1], the “activity against C. parvum” value was “inactive” and the EC50 stood at 12.8 ± 6.26 µM. Also, the IC50 in the data set on C. parvum [2] worked out at 13.4 µM. Moreover, in the data set with C. hominis, the “activity against C. hominis” value is “inactive” and the EC50 turned out to be 11.8 ± 2.76 µM. In addition, at CpPI(4)K (cgd8_4500), the “inhibition of CpPI(4)K enzymatic activity” value was “do not inhibit” and the IC50 was 8.33 ± 2.35 µM. Besides, the IC50 in the data set on Pf 3D7 came to 0.042 ± 0.022 µM. The molecule also showed a CC50 in the data set “in vitro” of 26.2 ± 16.1 µM.
